In brackets after ≈: the same amount, converted by molar mass.
How the values were obtained:
[1] = Saturation solubility of ERL batches in water; format: physicochemical
[2] = In vitro dissolution, USP apparatus II; format: physicochemical; settings: within 5 min
Summary of the method: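 USP II paddle dissolution at 37 ± 0.5°C and 75 rpm in 500 ml of 0.1 N HCl, FaSSIF or FeSSIF. Plain drug or liquisolid formulation was added at 50 mg drug-equivalent. Aliquots were taken at […], with the medium replaced each time. Samples were centrifuged at 10,000 rpm for 10 min and the supernatant was quantified by HPLC-DAD at 246 nm.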

[3] = tested on: ERL-resistant HCC827 cells; test: In vitro cytotoxicity, crystal violet; format: cell-based; settings: 48 h
[4] = human; cited from earlier work
[5] = tested on: HCC 827/ERL cells; test: Annexin V-FITC apoptosis assay, flow cytometry; format: cell-based; settings: HCC827/ERL cells, 48 h, VA 0.5 mM where present

C#Cc1cccc(Nc2ncnc3cc(OCCOC)c(OCCOC)cc23)c1 [ERL, Erlotinib]
solubility at 24 h [1]: 0.7 µg/mL (≈ 1.78 µM) | % drug dissolved ([2]; FaSSIF): 1.1% | % drug dissolved ([2]; FeSSIF): 13% | % cell killing ([3]; 25 μM (highest concentration)): < 15% | Absorbed after oral administration [4]: about 60%

CCCC(CCC)C(=O)O [VA, 2-propylpentanoic acid]
Cell killing ([3]; 0.5 mM): did not show significant cell killing | Apoptotic cells [5]: poor apoptotic effect

From article PMC12988600 (AAPS PharmSciTech, 2019)
